What was measured:
Type in all cases: functional, cell-based
[1] = target: Excitatory amino acid transporter 1 (Homo sapiens) (UniProt P43003); experiment: Binding affinity to human EAAT1 expressed in HEK293 cells in FMP (FLPR) assay
How it was run: (§1)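 HEK293 cells stably expressing the human transporter, seeded on poly-D-lysine plates in DMEM with 10% dialyzed FBS and G-418 for 16–24 h. Cells washed in Krebs buffer (pH 7.4), then loaded with FMP dye for 30 min at 37 °C. Read at room temperature, excitation 530 nm and emission 560 nm, for up to 1 min after substrate addition. Non-substrate inhibitors were preincubated and tested against 30 μM Glu. Seven-concentration curves from maximal responses, duplicate, at least three times.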

[2] = target: T1, Excitatory amino acid transporter 3 (Homo sapiens) (UniProt P43005); experiment: Binding affinity to human EAAT3 expressed in HEK293 cells in FMP (FLPR) assay; how it was run: as §1
T1 sequence (whole entry): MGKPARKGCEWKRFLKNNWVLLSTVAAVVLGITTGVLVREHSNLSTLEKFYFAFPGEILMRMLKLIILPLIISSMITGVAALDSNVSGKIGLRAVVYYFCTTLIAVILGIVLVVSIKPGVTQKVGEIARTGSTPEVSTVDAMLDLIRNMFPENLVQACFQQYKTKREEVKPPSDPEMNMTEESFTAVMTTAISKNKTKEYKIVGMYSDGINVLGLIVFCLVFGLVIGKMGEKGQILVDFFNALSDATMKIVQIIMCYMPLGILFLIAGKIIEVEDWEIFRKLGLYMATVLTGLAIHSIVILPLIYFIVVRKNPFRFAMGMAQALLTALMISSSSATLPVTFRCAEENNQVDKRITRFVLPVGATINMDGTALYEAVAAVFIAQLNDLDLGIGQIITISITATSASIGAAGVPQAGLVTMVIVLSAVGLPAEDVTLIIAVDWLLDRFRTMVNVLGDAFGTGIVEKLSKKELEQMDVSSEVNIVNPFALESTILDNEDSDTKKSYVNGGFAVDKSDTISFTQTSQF

[3] = target: Excitatory amino acid transporter 2 (Homo sapiens) (UniProt P43004); experiment: Binding affinity to human EAAT2 expressed in HEK293 cells in FMP (FLPR) assay; how it was run: as §1
Sequence of Excitatory amino acid transporter 2 (Homo sapiens) (P43004 whole entry): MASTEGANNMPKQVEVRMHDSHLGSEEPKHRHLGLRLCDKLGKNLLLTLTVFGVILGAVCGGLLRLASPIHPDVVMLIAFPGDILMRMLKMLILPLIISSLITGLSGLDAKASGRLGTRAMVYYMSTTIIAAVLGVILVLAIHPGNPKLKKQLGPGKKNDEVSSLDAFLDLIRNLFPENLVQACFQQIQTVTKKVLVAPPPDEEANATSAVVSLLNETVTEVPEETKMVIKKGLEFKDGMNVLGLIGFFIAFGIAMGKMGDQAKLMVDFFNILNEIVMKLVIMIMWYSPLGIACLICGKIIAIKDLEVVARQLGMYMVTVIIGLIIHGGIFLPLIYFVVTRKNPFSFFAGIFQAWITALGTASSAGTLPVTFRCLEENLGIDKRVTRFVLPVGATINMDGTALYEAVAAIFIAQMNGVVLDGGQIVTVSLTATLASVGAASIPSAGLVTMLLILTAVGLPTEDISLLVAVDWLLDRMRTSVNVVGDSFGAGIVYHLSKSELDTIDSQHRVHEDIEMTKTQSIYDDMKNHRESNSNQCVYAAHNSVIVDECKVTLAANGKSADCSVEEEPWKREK

Sequence of Excitatory amino acid transporter 1 (Homo sapiens) (P43003 whole entry): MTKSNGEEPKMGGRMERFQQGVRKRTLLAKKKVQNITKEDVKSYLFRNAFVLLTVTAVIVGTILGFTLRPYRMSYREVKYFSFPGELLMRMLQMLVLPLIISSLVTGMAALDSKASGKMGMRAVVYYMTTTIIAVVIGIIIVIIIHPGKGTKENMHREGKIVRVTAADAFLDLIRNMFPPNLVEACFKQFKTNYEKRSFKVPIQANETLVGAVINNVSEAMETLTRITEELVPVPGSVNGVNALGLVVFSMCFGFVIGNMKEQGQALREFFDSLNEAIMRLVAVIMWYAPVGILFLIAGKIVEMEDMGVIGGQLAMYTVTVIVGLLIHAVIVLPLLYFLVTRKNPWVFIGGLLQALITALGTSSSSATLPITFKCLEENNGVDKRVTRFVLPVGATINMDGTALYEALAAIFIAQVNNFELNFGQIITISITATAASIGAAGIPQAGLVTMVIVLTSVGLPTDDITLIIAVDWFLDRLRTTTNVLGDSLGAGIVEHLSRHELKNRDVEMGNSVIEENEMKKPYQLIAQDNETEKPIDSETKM

Row | pKm [1] | pKm [2] | pKm [3] | SMILES
1 | 5.04 | 4.61 | 4.69 | N[C@@H](CCC(=O)O)C(=O)O
2 | 3 | 3 | 3 | N[C@@H](C[C@@H](O)C(=O)O)C(=O)O
3 | 4.06 | 4.16 | 4.21 | N[C@@H](C[C@H](O)C(=O)O)C(=O)O
4 | 4.92 |  |  | C[C@H](C[C@H](N)C(=O)O)C(=O)O

— ChEMBL document CHEMBL1141219, “Chemoenzymatic synthesis of a series of 4-substituted glutamate analogues and pharmacological characterization at human glutamate transporters subtypes 1-3” (J Med Chem, 2005)
